A selection: hits, their analogues and other compounds. The true share with any hit is near 2.9%.
S100A4 inh HTS – blocks human S100A4 binding to myosin IIA peptide | P26447 | S100A4/TAMRA-MyoIIA peptide fluorescence polarization | inhibition, % at 10.7 µM | 360,000 compounds, 0.14% hits | AID 652163;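 active means mean inhibition of at least 70% across replicates, with every replicate also reaching that level; inconclusive means mean inhibition reaches 70% but some replicates fall short; inactive means mean inhibition below 70%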
Target sequence (P26447 whole entry, looked up): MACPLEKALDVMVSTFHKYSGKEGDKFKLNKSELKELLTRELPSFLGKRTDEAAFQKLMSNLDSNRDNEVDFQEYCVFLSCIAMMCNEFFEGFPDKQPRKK
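Material: S100A4 monomer protein / Buffer or medium: 50 mM HEPES pH 7.2, 10 mM CaCl2, 100 mM KCl / Times: 5 min incubation before reading / Benchmarks: neutral control DMSO, positive control TFP / Reagent: labelled myosin peptide probe, 5 nM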
SIRT5 block – inhibitors of human sirtuin-5 desuccinylase; inhibition, % at 15 µM; Q9NXA8; Purified SirT5, succinyl-peptide AMC, trypsin-coupled fluorescence; 330,000 compounds, 1.1% hits; in the data active means inhibition above about 15%; inconclusive means no clear call, values can overlap the other calls
Target sequence (Q9NXA8 whole entry, looked up): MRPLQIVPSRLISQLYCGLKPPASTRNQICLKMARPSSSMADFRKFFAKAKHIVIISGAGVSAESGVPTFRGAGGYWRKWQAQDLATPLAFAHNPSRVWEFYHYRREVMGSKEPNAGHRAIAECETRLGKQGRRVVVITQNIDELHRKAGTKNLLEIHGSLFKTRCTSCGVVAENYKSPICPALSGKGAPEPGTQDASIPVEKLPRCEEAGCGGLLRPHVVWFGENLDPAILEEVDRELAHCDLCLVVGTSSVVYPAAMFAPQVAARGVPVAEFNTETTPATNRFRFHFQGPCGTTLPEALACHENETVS
ERAP1 inh – ERAP1 (human) enzyme inhibition. inhibition, % at 10.7 µM. recombinant ERAP1, Leu-AMC fluorescence, 60 min. 340,000 compounds, 0.15% hits. AID 652197. Q9NZ08;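 active means mean replicate inhibition of at least 30%, or all replicates individually reaching that 30% level; inactive means mean below 30% and not every replicate reaching it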;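 further: 0% = neutral control wells and 100% = L-leucinethiol positive control wells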
CAL PDZ FP-1 – blocks peptide binding to human CAL PDZ domain; Q9HD26; purified CAL PDZ, TMR-peptide fluorescence polarization, 1 h; inhibition, % at 20 µM; 330,000 compounds, 0.02% hits;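 active means highest replicate inhibition of at least 40%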;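 further: plate controls were DMSO neutral control wells for no effect and unlabeled competitor peptide control wells for full effect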
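Assay system – tagged CAL PDZ protein CerCALP, purified · Timing – 1 h at RT · Compound – single point, 20 µM · Measured by – fluorescence polarization from S- and P-plane intensities, G-factor corrected · Evaluation – inhibition from polarization loss · Probe or stimulus – TMR reporter peptide T*-PRC34 · Buffer or medium – pH 7.4 phosphate-saline buffer, reducing agent, detergent, IgG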
CAL PDZ FP-2 – CAL PDZ (human) peptide binding inhibition; Q9HD26; purified CAL PDZ, TMR-peptide fluorescence polarization, 1 h; inhibition, % at 24.9 µM; 300,000 compounds, 0.92% hits; AID 602252;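 active means mean inhibition of at least 30% with at least half of replicates also reaching 30%; inconclusive means no clear call, values can overlap the other calls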;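 further: 0% = DMSO neutral control and 100% = excess unlabeled competitor peptide PRC23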
DENV2 CPE rescue – inhibitors of DENV2 cytopathic effect. 350,000 compounds, 1.7% hits. CPE inhibition, % at 9.99 µM. AID 651640. DENV2-infected cells, cytopathic effect rescue, plate reader; in the data active means CPE inhibition above about 20%, passing the limit was not always enough; inconclusive means no clear call, values can overlap the other calls; tested in BHK-21 cells;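 further: 0% = median of neutral control wells and 100% = median of positive control wells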
An asterisk follows results filed as active; ? = inconclusive; · = no result given; + = active, no number.

SMILES	S100A4 inh HTS	SIRT5 block	ERAP1 inh	CAL PDZ FP-1	CAL PDZ FP-2	DENV2 CPE rescue
CC1=C(C#N)c2nc(N)c(C#N)c(C)c2/C1=C\c1ccc(OCC(=O)O)c(Cl)c1	-13.9	18.9*	-2.0	-2.4	-2.2	2.0
CCCCCCc1ccc(N2C[C@H](CCCCC)[C@@H](CC(=O)NCc3ccc(OC)cc3)C2=O)cc1	-3.4	0.0	-5.9	-1.2	1.1	94.7*
C[C@@H]1CCCCO[C@H](CN(C)Cc2ccncc2)[C@@H](C)CN([C@@H](C)CO)C(=O)c2cc(NC(=O)Nc3ccc4c(c3)OCO4)ccc2O1	5.4	-3.0	0.9	·	·	27.8*
FC(F)(F)c1ccccc1CN1CCCc2nc(-c3ccc(Br)cc3)ccc21	-13.7	·	0.4	·	·	42.1*
CN(C)S(=O)(=O)Oc1ccc(C(=O)Nc2cccc(C(F)(F)F)c2)cc1	-1.0	5.2	-1.2	-0.4	38.2*	-13.1
COc1ccc(-c2nn(C)c3sc(C(=O)NCc4ccco4)cc23)cc1OC	·	·	·	-0.9	-1.4	·
O=C(C[C@H]1C[C@@H]2c3cc(NC(=O)C4CCC4)ccc3O[C@@H]2[C@@H](CO)O1)NCc1ccc(-c2ccccc2)cc1	-25.2	23.0*	0.7	·	·	3.6
C[C@H]1CN([C@@H](C)CO)S(=O)(=O)c2ccc(C#CC3CCCC3)cc2O[C@@H]1CN(C)C(=O)Nc1cc(F)ccc1F	-42.6	19.7*	-4.1	·	·	17.4
Cc1ccccc1-c1ccc2c(c1)O[C@H](CN(C)C(=O)Nc1ccccc1)[C@@H](C)CN([C@H](C)CO)S2(=O)=O	11.6	9.3	-0.3	·	·	14.8
COCC(=O)Nc1ccc2c(c1)[C@@H]1C[C@H](CC(=O)NCc3ccc(OC)cc3)O[C@H](CO)[C@@H]1O2	11.5	0.1	1.4	·	·	1.0
CC1=Nc2ccccc2/C1=C/c1c(N)n2c(S(=O)(=O)C(C)C)nsc2nc1=O	2.1	·	7.4	-2.0	-4.2	·
Cc1cc(NS(=O)(=O)c2ccc(NC(=O)Cc3ccccc3)cc2)nc(C)n1	0.6	2.3	-1.9	-2.2	-3.4	-5.3
OCC[C@H]1C[C@@H](O)[C@H](O)[C@]2(Cc3ccccc3CCO2)O1	-0.5	-6.2	-3.1	-0.1	-0.2	47.4*
C[C@@H]1CN([C@@H](C)CO)C(=O)c2cc(NC(=O)Nc3ccc4c(c3)OCO4)ccc2O[C@@H]1CN(C)Cc1ccc2c(c1)OCO2	6.5	-1.9	-0.7	·	·	41.9*
Cc1cccc(NC(=O)CSCC(=O)Nc2ccc(N3CCOCC3)cc2N2CCOCC2)c1	-8.8	0.7	0.1	0.0	89.1*	18.7
O=C(Cc1cccc2ccccc12)Nc1cc(C(=O)O)cc(C(=O)O)c1	2.0	-0.8	-0.3	-0.6	44.2*	2.4
Nc1c(Cl)cc(N=Nc2ccccc2)cc1Cl	0.4	-4.2	-1.8	0.1	+	-6.2
CC1CCN(Cc2nnnn2CCCC(=O)NCCc2cnn(C)c2)CC1	-0.4	-4.0	-0.1	-2.7	113.2*	-2.2
COc1ccc2c3c(n(C)c2c1)[C@@H](CO)N(Cc1nccs1)CC31CCN(C)CC1	-4.5	·	0.6	·	·	-2.8
COc1ccc(N2CC(NC(=O)N3CCc4ccccc43)CC2=O)cc1OC (stereo unspecified)	-0.9	19.6*	·	1.1	1.1	?
Cc1cccc(S(=O)(=O)N2CC[C@@H]3[C@H](CO)Nc4ccc(C#Cc5cccnc5)cc4[C@@H]32)c1	·	·	·	·	·	-17.1
COc1ccc(CC(=O)NCCS(=O)(=O)N2CCN(c3ccccc3OC)CC2)cc1	-37.5	-5.3	1.8	-2.8	-0.1	-4.1
CCOC(=O)C1=C(C)N(CCCCCC(=O)O)C(=O)NC1c1ccccc1OC(=O)c1cccs1 (stereo unspecified)	0.5	-0.7	3.2	·	·	47.4*
CO[C@@H]1CC[C@H]2CCN(C)C(=O)CCCN(C)C(=O)c3cc(C#N)ccc3OC[C@@H]1O2	-1.9	-1.5	-0.3	·	·	0.8
CC(C)NC(=O)Nc1ccc2c(c1)CC(=O)N([C@H](C)CO)C[C@@H](C)[C@@H](CN(C)C(=O)Nc1cccc3ccccc13)O2	13.0	-1.9	-1.3	·	·	6.8
SMILES	S100A4 inh HTS	SIRT5 block	ERAP1 inh	CAL PDZ FP-1	CAL PDZ FP-2	DENV2 CPE rescue
CCCN1[C@@H]2c3ccc(-c4cccc(OC)c4)c(=O)n3C[C@@H]2[C@@H](CO)[C@@H]1C(=O)OC	-1.2	16.4*	-1.6	·	·	-5.9
COC(=O)C(CC#Cc1ccc2c(c1)[C@]1(C(=O)N2)[C@H](c2ccccc2OCCO)N2[C@H](c3ccccc3)[C@H](c3ccccc3)OC(=O)[C@H]2[C@@H]1C(=O)N1CCc2cc(OC)c(OC)cc2C1)C(=O)OC	-13.0	-1.6	0.4	·	·	-4.8
O=C(CCNC(=O)c1ccco1)Nc1ccc(Cl)cc1F	-8.5	-1.8	-1.0	-2.4	-1.7	28.2*
COc1ccc(S(=O)(=O)Nc2ccc3c(c2)CC(=O)N([C@@H](C)CO)C[C@@H](C)[C@H](CN(C)Cc2ccc(C(=O)O)cc2)O3)cc1	-5.2	-2.7	-0.3	·	·	-6.1
CCC(=O)Nc1ccc2c(c1)OC[C@@H](C)N(C(=O)C1CC1)C[C@H](C)[C@H](OC)CN(C)C2=O	5.4	-2.0	-1.2	·	·	36.1*
COc1cc(O)c2c(c1)oc(=O)c1c3cc(O)c(O)cc3oc21	0.2	23.1*	2.4	·	·	-1.4
O=S(=O)(N[C@@H]1CC[C@@H](CCn2cc(-c3cccnc3)nn2)O[C@H]1CO)c1ccccc1	6.8	16.3*	-4.4	·	·	16.7
C[C@H]1CN([C@@H](C)CO)C(=O)c2cccc(NC(=O)NC3CCCCC3)c2O[C@@H]1CN(C)S(=O)(=O)c1ccc(Cl)cc1	1.5	-2.8	0.6	·	·	26.8*
C[C@H](CO)N1C[C@H](C)[C@@H](CN(C)C(=O)NC2CCCCC2)Oc2ccc(NC(=O)Nc3ccccc3)cc2CC1=O	-1.9	0.7	-2.7	·	·	45.6*
CCCCc1cn(C[C@H](Cc2ccccc2)NC(=O)N[C@H](CO)CCc2oc(C(C)=O)c(C(=O)OC)c2C(=O)OC)nn1	-31.0	-11.5	2.0	·	·	22.0*
COc1ccccc1S(=O)(=O)N[C@@H]1CC[C@@H](CC(=O)N2CCN(C)CC2)O[C@@H]1CO	-51.1	-2.5	3.5	·	·	11.1
COc1ccc2c3c(n(C)c2c1)[C@H](CO)N(C(=O)C1CCCC1)CC31CN(C(=O)Nc2cccc(F)c2)C1	-1.1	2.3	-0.6	·	·	-10.4
C[C@H](CO)N1C[C@H](C)[C@@H](CN(C)C(=O)Cc2ccncc2)Oc2ncc(C3=CCCC3)cc2C1=O	-17.9	3.4	1.9	·	·	15.1
O=C(c1ccccn1)N1CC[C@@H]2[C@@H](CO)Nc3ccc(-c4ccccc4F)cc3[C@@H]21	-4.6	·	·	·	·	21.0*
Cc1cc(F)ccc1NCc1ccc([N+](=O)[O-])cc1	-3.1	-0.7	0.9	-1.0	46.0*	-3.0
